Measurements as given in publication PMC8496415 (Translational Vision Science & Technology, 2021).

Key:
[1] = Maximum solubility / achievable concentration in solution; assay type: physicochemical
Long Evans rat eyes = test: Clinical examination, OCT imaging and ERG after 28-day once-daily eye drop; assay type: in vivo
rat eyes = test: Histology and immunohistochemistry; assay type: in vivo; conditions: once-daily 10% eye drop, 14 and 28 days
In short: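 Rats received 5 µL of 10% test compound drops once daily in one eye, PBS in the other. Eyes were taken at days 14 and 28, fixed overnight in 4% paraformaldehyde at 4°C, frozen and cut into 12 µm sections. Stains: H&E; cleaved caspase-3 (5% BSA block, primary 1:200 2 h, Alexa 488 secondary 1:400 1 h, DAPI) with caspase-3+ DAPI+ cells scored; TUNEL with DNase I-treated positive control. Mean ± SEM, two-way ANOVA/Sidak.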

axial elongation = conditions: topical, chick; ref 25 (Thomson et al.); cited from earlier work
[2] = rat, once-daily 10% eye drop, 14 and 28 days

| SMILES | Maximum solubility ([1]; PBS, pH 7.4) | Rat behavior (activity levels, aggression, feeding pattern, weight gain) (Long Evans rat eyes; 28-day once-daily topical 10%) | ERG A- and B-wave amplitude vs control eyes (Long Evans rat eyes; [2]) | OCT retinal structure (Long Evans rat eyes; [2]) | Hematoxylin and eosin staining of retina (inflammation) (rat eyes) | Number of cleaved caspase-3+ DAPI+ cells vs control (apoptosis) (rat eyes) | TUNEL staining (apoptosis) (rat eyes) | EC50 for a reduction of axial elongation (axial elongation) | Maximum concentration achievable ([1]; distilled water) |
| --- | --- | --- | --- | --- | --- | --- | --- | --- | --- |
| CCOC(=O)[C@@H](N)Cc1ccc(O)c(O)c1 [etilevodopa] | 10% | no obvious changes in rat behavior | no statistically significant difference in A- or B-wave amplitudes | did not demonstrate any qualitative structural changes | no infiltration of inflammatory cells, fibrosis or morphological changes | no statistically significant change | no TUNEL^+ DAPI^+ cells observed | – | – |
| N[C@@H](Cc1ccc(O)c(O)c1)C(=O)O [levodopa] | – | – | – | – | – | – | – | 0.05% | 0.5% |
